Assay results taken from ChEMBL document CHEMBL1151695, “Design, synthesis and preliminary pharmacological evaluation of new analogues of DM232 (unifiram) and DM235 (sunifiram) as cognition modulators” (Bioorg Med Chem, 2008).

Legend:
Mus musculus [1] = test: Antiamnesic activity in scopolamine-induced mouse assessed as latency time to enter dark room in retention session at 30 mg/kg, ip treated 20 mins before training session by passive avoidance test; format: functional; details: route intraperitoneal
Summary of the method: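 Mouse step-through passive avoidance in a two-compartment box (lit and dark, guillotine door); entry into the dark side is punished by a fall from 40 cm into a 10 °C water bath. Drug given ip 20 min before training. Scopolamine 1.5 mg/kg given immediately after training. Retention tested the next day, read as latency to enter the dark room. Mice not entering within 60 s at training were excluded.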

Mus musculus [2] = test: Antiamnesic activity in scopolamine-induced mouse assessed as latency time to enter dark room in training session at 30 mg/kg, ip treated 20 mins before training session by passive avoidance test; format: functional; details: route intraperitoneal
Mus musculus [3] = test: Antiamnesic activity in ip dosed mouse assessed as reversal of scopolamine-induced memory loss treated 20 mins before training session by passive avoidance test; format: functional; details: read-out: MED
Summary of the method: (§1)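 Step-through passive avoidance in mice: lit and dark compartments joined by a guillotine door. Entering the dark side drops the mouse 40 cm into 10 °C water, a non-painful punishment. Mice not entering within 60 s at training were excluded. Compound given ip at 1:10 dilution steps […], 20 min before training. Vehicle was saline or saline/DMSO 4:1. Scopolamine 1.5 mg/kg ip immediately after punishment. Retention tested next day. MED is the lowest dose reversing amnesia.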

Mus musculus [4] = test: Effect on passive avoidance in mouse assessed as latency time to enter dark room in retention session at 0.01 mg/kg, ip treated 20 mins before training session; format: functional; details: route intraperitoneal
Summary of the method: (§2)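 Same step-through passive avoidance without scopolamine. Punishment is a 40 cm fall into 10 °C water on entering the dark room. Mice not entering within 60 s at training were excluded. Compound given ip at 1:10 dilution steps, 20 min before training, in saline or saline/DMSO 4:1. Controls received an extra saline injection right after training. Latency to enter the dark room recorded at training and at next-day retention.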

Mus musculus [5] = organism: Mus musculus; test: Effect on passive avoidance in mouse treated 20 mins before training session; format: functional; details: read-out: MED; summary of the method: as §2
Mus musculus [6] = organism: Mus musculus; test: Toxicity in mouse assessed as motor coordination after 45 mins by rotarod test; format: organism-based; details: in vivo, 0.75 h
Summary of the method: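 Rota-rod: rod 30 cm long, 15 cm above the base, split into five sections, rotating at 16 rpm. Falls counted over 30 s. Mice with fewer than 3 or more than 6 falls in the pretest were rejected. Performance measured at pretest and 15, 30 and 45 min after test start. Compared with saline-treated mice.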

Mus musculus [7] = test: Antiamnesic activity in scopolamine-induced mouse assessed as latency time to enter dark room in retention session at 0.001 mg/kg, ip treated 20 mins before training session by passive avoidance test; format: functional; details: route intraperitoneal; summary of the method: as §1
Mus musculus [8] = test: Effect on passive avoidance in mouse assessed as latency time to enter dark room in training session at 0.01 mg/kg, ip treated 20 mins before training session; format: functional; details: route intraperitoneal; summary of the method: as §2
Mus musculus [9] = organism: Mus musculus; test: Toxicity in mouse assessed as spontaneous motility and inspection activity after 5 mins by hole board test; format: organism-based; details: in vivo
Summary of the method: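 Hole-board: 40 cm square plane with 16 holes of 3 cm, arranged 4×4. Each mouse placed centrally and free to move for […]. Photocells counted locomotion (spontaneous motility) and hole exploration, both as counts in 5 min. Compared with saline-treated mice.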

Mus musculus [10] = test: Antiamnesic activity in scopolamine-induced mouse assessed as latency time to enter dark room in training session at 0.001 mg/kg, ip treated 20 mins before training session by passive avoidance test; format: functional; details: route intraperitoneal; summary of the method: as §1

SMILES	Activity (Mus musculus [1]) [s]	Activity (Mus musculus [2]) [s]	minimal effective dose (Mus musculus [3]) [mg/kg]	Activity (Mus musculus [4]) [s]	minimal effective dose (Mus musculus [5]) [mg/kg]	Activity (Mus musculus [6])	Activity (Mus musculus [7]) [s]	Activity (Mus musculus [8]) [s]	Activity (Mus musculus [9])	Activity (Mus musculus [10]) [s]
NC(=O)CN1CCCC1=O [PIRACETAM]	108.8	17.6	30	–	–	–	–	–	–	–
O=C1CCC2CN(S(=O)(=O)c3ccc(F)cc3)CCN12 (centres undefined) [UNIFIRAM]	–	–	0.001	131.6	0.01	Non-toxic	104.4	15.4	Non-toxic	19.7
CCC(=O)N1CCN(C(=O)c2ccccc2)CC1 [SUNIFIRAM]	–	–	0.001	126.7	0.01	Non-toxic	91.5	18.1	Non-toxic	20.5
